TCR-CD3 inh: inhibitors of human TCR-CD3 interaction; 0.37% of 360,000 active; AID 651800; inhibition, % at 9.4 µM; TAMRA-labeled TCR probe fluorescence, biochemical; in the data active = inhibition above about 19%;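 note: recombinant mutant TCR 2C K166C tagged with TAMRA read by polarization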
PRMT1 FP inh: PRMT1 (human) inhibition, primary screen | Q99873 | recombinant PRMT1, activity-based probe fluorescence polarization | inhibition, % at 2.79 µM | 1.3% of 370,000 active;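 active = inhibition above about 21% made by adding two undisclosed values, limit read from the data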
SIAE primary: inhibitors of human sialic acid acetylesterase SIAE; 0.69% of 370,000 active; AID 1053197; SIAE FP-Rh probe binding, fluorescence polarization; inhibition, % at 9.66 µM;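 active = inhibition above a cutoff: mean of compounds within the control limits plus 3 SD of those, cut at about 17% in these data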
Target sequence (Q9HAT2 whole entry, looked up): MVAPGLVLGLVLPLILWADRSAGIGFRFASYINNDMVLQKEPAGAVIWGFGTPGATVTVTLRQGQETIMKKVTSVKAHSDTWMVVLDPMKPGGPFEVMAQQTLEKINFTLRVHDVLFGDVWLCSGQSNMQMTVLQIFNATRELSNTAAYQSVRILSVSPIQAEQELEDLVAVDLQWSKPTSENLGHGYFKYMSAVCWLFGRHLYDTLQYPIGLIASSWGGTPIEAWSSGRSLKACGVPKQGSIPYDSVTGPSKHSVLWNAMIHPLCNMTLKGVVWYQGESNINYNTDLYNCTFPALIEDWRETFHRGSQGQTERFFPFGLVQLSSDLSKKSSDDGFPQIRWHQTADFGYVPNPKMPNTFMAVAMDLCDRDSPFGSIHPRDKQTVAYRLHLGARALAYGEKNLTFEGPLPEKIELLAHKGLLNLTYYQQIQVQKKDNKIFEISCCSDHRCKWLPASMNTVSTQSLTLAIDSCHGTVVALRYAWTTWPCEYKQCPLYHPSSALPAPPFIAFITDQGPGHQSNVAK
ATG4B inh: ATG4B (human) cysteine protease inhibition. inhibition, % at 8.33 µM. Q9Y4P1. 0.51% of 340,000 active. ATG4B cleavage of LC3-PLA2, NBD-HPC fluorescence, 1 h. AID 504462; in the data active = inhibition above about 40%
HTRA1 inh: blocks human HTRA1 serine peptidase; recombinant HTRA1, FP-rhodamine activity-based probe, fluorescence polarization; inhibition, % at 5.96 µM; 0.5% of 340,000 active; AID 504803; in the data active = inhibition above about 36%
ABHD4 inh: inhibitors of mouse ABHD4. Q8VD66. purified mABHD4, FP-Rh probe fluorescence polarization. inhibition, % at 8.92 µM. 0.54% of 370,000 active. AID 720543;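 active = inhibition exceeding the mean over every tested compound plus 3 SD, cut at about 30% in these data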
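System: mouse ABHD4 enzyme, wild type / Medium: HEPES pH 7.0, NaCl, Pluronic buffer / Reagent: FP-Rh activity-based fluorescent probe / Control set: S159A mutant high control, sample median low control / Detection: fluorescence polarization with parallel and perpendicular emission, 525/598 nm / Schedule: 45 min + 60 min at 25 °C / Compound dosing: 8.92 µM, single dose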
PRMT1 confirm: confirmation of human PRMT1 inhibitors | shares compounds with PRMT1 FP inh | recombinant His-PRMT1, activity-based probe fluorescence polarization | inhibition, % at 2.79 µM | 42% of 3,300 active;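 active = mean inhibition across replicates above the hit cutoff derived for the earlier primary screen, cut at about 22% in these data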
Numbers stand for hits; n = inactive; x = not tested or not shown. An excerpt weighted towards active compounds, which were near 2.9% of everything screened.

SMILES	TCR-CD3 inh	PRMT1 FP inh	SIAE primary	ATG4B inh	HTRA1 inh	ABHD4 inh	PRMT1 confirm
CC(C)(C)c1ccc(C(=O)Nc2ccc(Cl)cc2)cc1	n	n	n	n	n	n	x
O=C(CSc1nc2nc(-c3cccs3)cc(C(F)(F)F)c2c(=O)[nH]1)C(F)(F)F	n	57.9	n	n	n	n	84.2
COC(=O)/C(C#N)=C/c1c(N2CCN(c3ccccc3)CC2)nc2c(C)cccn2c1=O	n	26	n	n	n	n	n
O=C(CSc1nc2nc(-c3cccs3)cc(C(F)(F)F)c2c(=O)[nH]1)NCc1ccco1	n	30.1	n	n	n	n	n
CCOC(=O)CC(=O)CSc1nc(-c2cccnc2)cc(C)c1C#N	n	n	n	n	n	n	x
O=C(Nc1ccc(F)cc1)OCc1cn(Cc2cccc(C(F)(F)F)c2)nn1	x	n	n	x	x	n	x
O=C(OCC(=O)c1ccco1)c1ccc2ncsc2c1	n	46.3	n	n	n	n	n
COc1ccc(-c2csc(=Nc3ccccc3)n2CCO)cc1	n	59	n	n	n	n	n
O=S1(=O)c2c(NCc3ccco3)cccc2Oc2ccccc2CN1Cc1cn(Cc2ccc(F)cc2)nn1	x	n	n	x	x	n	x
Oc1c(C=NCc2ccccc2)sc2ccccc12	n	43	n	n	n	n	34
O=C(Nc1sc2c(c1-c1nc3ccccc3s1)CCNC2)C(F)(F)F	x	41	n	x	x	n	n
O=C(NNc1c2ccccc2nc2ccccc12)c1ccccc1Cl	n	n	n	n	n	n	x
CN(C(=O)NC1CCCCC1)[C@H]1C[C@H]2c3[nH]c4ccccc4c3CCN2C(=O)[C@H]1CO	n	32.7	n	x	n	n	n
CC(=O)NC1C(=O)N=C(SCC(=O)NCc2ccccc2)NC1=O (configuration not stated)	n	40	n	n	n	n	n
C[C@H]1[C@@H](OC(=O)NCc2ccc(C(F)(F)F)cc2)CC[C@@]23CCCN2C(=O)CCC[C@@H]13	x	n	n	x	x	n	x
Cc1ccnc(SCc2cc(=O)c(OC(=O)c3ccc([N+](=O)[O-])cc3)co2)n1	x	n	n	x	x	n	x
O=C(CCl)Nc1ncc(S(=O)(=O)c2ccc([N+](=O)[O-])cc2)s1	n	33	n	n	n	n	n
Cc1ccc2nc(/C(C#N)=C\c3ccc(N4CCOCC4)o3)[nH]c2c1	n	n	n	n	n	n	x
CCCCC(=O)Nc1c(O)c2ccccc2[nH]c1=O	n	31	n	n	n	n	n
O=C(c1ccoc1)N1CCN(c2cc(-c3ccco3)nc3cc(-c4ccco4)nn23)CC1	x	33.9	n	x	x	n	n
NNc1cc([N+](=O)[O-])cc2c1C(=O)N(Cc1ccccc1)S2=O (configuration not stated)	n	25.9	n	n	n	n	n
CCOC(=O)Nc1ccc2c(c1)N(CCCN(C)C)c1ccccc1CC2	n	n	n	n	n	n	x
C[C@H]1[C@@H](OC(=O)NCc2cccnc2)CC[C@@]23CCCN2C(=O)CCC[C@@H]13	x	n	n	x	x	n	x
CC(=O)c1cc(-c2cccc(CO)c2)c(=O)n2c1CCC2	x	n	n	x	x	n	x
COc1ccccc1NS(=O)(=O)c1cc(NC(=O)c2sccc2C)ccc1N1CCCC1	n	66.3	n	n	n	n	83.5
SMILES	TCR-CD3 inh	PRMT1 FP inh	SIAE primary	ATG4B inh	HTRA1 inh	ABHD4 inh	PRMT1 confirm
CCN(CC)C(=O)CC[C@H]1CC[C@]2(CCCN(C(=O)c3ccno3)C2)O1	x	n	n	x	x	n	x
Cc1cc[n+](-c2[nH]c(=O)sc2/C=N/N=C(\[O-])c2ccccc2)cc1C	n	62	n	n	n	n	38
COc1cc2cc(CN(Cc3nnnn3Cc3ccco3)C3CCCCC3)c(=O)[nH]c2cc1OC	n	29.2	n	n	n	n	n
N#CC1=C(N)Oc2c(ccc3cccnc23)C1c1cccnc1 (configuration not stated)	n	n	n	n	n	n	x
Cc1ccc(CN2CCC(N3CC(C)OC(C)C3)CC2)cc1 (configuration not stated)	n	n	n	n	n	n	x
COc1ccc(NC2=CC(c3ccc(OC)c(OC)c3)N(c3ccc(OC)cc3)C2=O)cc1 (configuration not stated)	n	n	n	n	n	n	x

Screening data deposited in PubChem by several laboratories.
